# From PubChem
# Shown are actives, neighbours in structure and some others; about 2% of the full set was active somewhere.
# Xi reactivation: activators of inactive X chromosome reactivation, primary screen, imaging, XiGFP fibroblasts, GFP high-content imaging, set 2. XiGFP mouse fibroblasts, % GFP-positive cells imaging, 3 d; cells co-treated with 5-aza-dC sensitizer; scaled so ellipticine positive control = 100%. activation, % at 7.58 µM. hit rate 0.055% among 360,000;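 active means mean normalized replicate activation at least 10% and every replicate at or above 10%; inconclusive means only one of the two criteria met; inactive means mean below 10% and not all replicates reach 10%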
#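 System: 68-5-11 XiGFP fibroblast line; Timing: 3 days compound exposure; Compound dosing: one concentration, pinned; Benchmarks: positive control ellipticine, 6 µM final; Buffer or medium: DMEM containing 5-aza-dC.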
# S100A4 inh HTS: inhibitors of S100A4-myosin IIA peptide binding, primary screen, biochemical, fluorescence polarization, TAMRA-MyoIIA peptide; Protein S100-A4 (Homo sapiens), P26447; AID 652163, 2013; inhibition, % at 10.7 µM; hit rate 0.14% among 360,000;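 active means mean inhibition of at least 70% across replicates, with every replicate also reaching that level; inconclusive means mean inhibition reaches 70% but some replicates fall short; inactive means mean inhibition below 70%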
#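 System – human S100A4 monomer protein, biochemical binding assay · Buffer or medium – Calcium-containing HEPES buffer, pH 7.2 · Timing – 5 min between mix addition and reading · Also added – TAMRA-labelled myosin IIA heavy-chain peptide probe, 5 nM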
# DENV2 CPE rescue: inhibitors of DENV2 cytopathic effect, primary screen, cell-based, plate reader, single concentration. hit rate 1.7% among 350,000. DENV2-infected cells, cytopathic effect rescue. CPE inhibition, % at 9.99 µM. AID 651640, 2012; in the data active means CPE inhibition above about 20%, passing the limit was not always enough; inconclusive means no clear call, values can overlap the other calls; tested in BHK-21 cells
# E-sel inducer: E-selectin induction in HUVECs, primary screen, imaging, HUVEC, immunofluorescence imaging, single point; P16581; normalized: neutral wells 0, TNF-alpha wells 100; activation, % at 7.58 µM; hit rate 0.37% among 260,000;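 active means mean E-selectin-positive cell signal at least 10% of the positive control, reached in at least 60% of replicates, without over 20% cell loss; inconclusive means no rule given, readout overlaps actives, possibly toxicity-flagged; inactive means the rest, including those meeting only one limit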
# Target sequence (P16581 whole entry, looked up): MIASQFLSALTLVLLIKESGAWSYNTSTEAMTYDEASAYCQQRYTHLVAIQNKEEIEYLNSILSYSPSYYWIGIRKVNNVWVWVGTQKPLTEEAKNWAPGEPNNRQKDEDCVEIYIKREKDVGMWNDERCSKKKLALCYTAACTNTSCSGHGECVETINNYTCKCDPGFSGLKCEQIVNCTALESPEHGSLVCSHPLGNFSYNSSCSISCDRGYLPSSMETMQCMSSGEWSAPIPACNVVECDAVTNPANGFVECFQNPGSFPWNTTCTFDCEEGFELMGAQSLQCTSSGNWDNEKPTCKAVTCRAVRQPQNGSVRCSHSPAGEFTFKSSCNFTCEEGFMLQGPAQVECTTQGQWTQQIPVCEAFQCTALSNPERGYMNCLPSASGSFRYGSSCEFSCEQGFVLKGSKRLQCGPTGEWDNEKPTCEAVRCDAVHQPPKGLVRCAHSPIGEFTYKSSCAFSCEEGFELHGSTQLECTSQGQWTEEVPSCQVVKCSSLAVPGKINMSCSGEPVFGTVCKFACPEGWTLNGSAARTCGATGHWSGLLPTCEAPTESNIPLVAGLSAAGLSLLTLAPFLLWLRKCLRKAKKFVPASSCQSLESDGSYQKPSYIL
#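 Test system – human umbilical vein endothelial cells (HUVEC), E-selectin induction · Input – 3,000 HUVEC seeded per well · Buffer or medium – EGM-2, gelatin · Compound dosing – single-point compound dose · Detection – immunofluorescence imaging · Measure – percent E-selectin-positive cells · Controls – TNF-alpha high, DMSO low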
# Numbers stand for hits; 0 = inactive; ? = inconclusive; - = no result given; ! = not confirmed by another sample.
SMILES,Xi reactivation,S100A4 inh HTS,DENV2 CPE rescue,E-sel inducer
O=C(C1CCC1)N1CC2(C1)[C@@H](c1ccccc1)[C@@H](CO)N2C(=O)NC1CCCC1,0,0,31,0
COc1ccccc1S(=O)(=O)N1CC[C@H]2[C@H](CO)Nc3ccc(-c4ccccc4F)cc3[C@H]21,0,0,21,0
O=C(c1ccc(Cl)cc1)N1CCc2c([nH]c3ccccc23)C1C(F)(F)F (stereo not drawn),0,0,26,-
Cc1noc(C)c1S(=O)(=O)Nc1ccc2c(c1)CC(=O)N([C@H](C)CO)C[C@@H](C)[C@@H](CN(C)C(=O)NC(C)C)O2,0,0,45.7,0
O=C(CCS(=O)(=O)Cc1cccc(Cl)c1)NCCc1ccccc1,0,0,0,-
N/C(=N\OC(=O)c1ccccc1)c1ccccn1,0,0,0,-
Nc1ccc2ccc(O)cc2c1,0,0,0,0
Cc1ccc(S(=O)(=O)Nc2ccc3c(c2)CC(=O)N([C@H](C)CO)C[C@@H](C)[C@@H](CN(C)S(=O)(=O)c2ccc(C)cc2)O3)cc1,0,0,0,0
O=C1/C(=C\c2ccc(Cl)cc2)CCC1CNc1ccc(Cl)cc1 (stereo not drawn),0,0,62.5,0
C[n+]1ccccc1COc1ccc(C(C)(C)C)cc1,0,0,23,-
O=C(c1ccccn1)N1C[C@@H]2[C@H](c3ccccc31)[C@@H](CO)N2C(=O)c1ccccn1,0,-,68.8,0
C[C@@H]1CCCCO[C@@H](CN(C)Cc2ccccc2)[C@H](C)CN([C@@H](C)CO)C(=O)c2cc(NC(=O)NC3CCCCC3)ccc2O1,0,0,24,0
Clc1ccc(SCCCN2CCCCC2)cc1,0,0,0,0
CC(C)C#Cc1ccc([C@@H]2[C@@H](CO)N3C(=O)CN(C(=O)c4ccc5c(c4)OCO5)C[C@@H]23)cc1,0,0,0,0
Cc1ccc(S(=O)(=O)Nc2ccc3c(c2)CC(=O)N([C@H](C)CO)C[C@@H](C)[C@H](CN(C)Cc2ccc(Oc4ccccc4)cc2)O3)cc1,0,0,59,0
CC(C)NC(=O)N(C)C[C@H]1OCCCC[C@@H](C)Oc2ccc(NS(=O)(=O)c3cn(C)cn3)cc2C(=O)N([C@H](C)CO)C[C@@H]1C,0,0,0,-
COCC(=O)NC[C@H]1N[C@H](CO)[C@@H]1c1ccc(C2=CCCC2)cc1,0,-,0,0
COc1ccc(NC(=O)N(C)C[C@@H]2Oc3ccc(NC(=O)Cc4ccccc4)cc3CC(=O)N([C@@H](C)CO)C[C@@H]2C)cc1,0,0,0,0
CCCCn1nnnc1C1(C)CCC(=O)N1CCOc1ccccc1 (stereo not drawn),0,0,65.5,0
CC(=O)N(C)C[C@H]1Oc2ncc(C#CC(C)(C)O)cc2C(=O)N([C@@H](C)CO)C[C@@H]1C,0,0,30,0
O=C(c1cccnc1)N1C[C@H]2[C@@H](c3ccccc31)[C@H](CO)N2C(=O)CN1CCOCC1,0,0,0,0
CCCCNc1c(-c2ccc(-c3ccc(C(C)=O)cc3)c(OC)c2)nc2cc(C)ccn12,0,0,61,0
COc1ccc(-n2nnnc2C2(C)CCC(=O)N2Cc2ccccc2)cc1 (stereo not drawn),0,0,63.4,0
COC(=O)[C@@]1(CCS(=O)(=O)c2ccccc2)N=C(c2ccc(OCCCO)cc2)O[C@H]1c1ccccc1,-,0,27,-
CCCC(=O)Nc1ccc2c(c1)C(=O)N(C)C[C@@H](OC)[C@H](C)CN(C(=O)c1ccccc1F)[C@@H](C)CO2,0,0,44,0
SMILES,Xi reactivation,S100A4 inh HTS,DENV2 CPE rescue,E-sel inducer
O=C(OCc1ccc([N+](=O)[O-])cc1)c1ccc(N2CCCC2)c([N+](=O)[O-])c1,0,0,0,-
COc1ccc(NC(=O)N(C)C[C@H]2Oc3ccc(NC(=O)c4ccncc4)cc3CC(=O)N([C@@H](C)CO)C[C@H]2C)cc1,0,0,0,0
Cc1ccc(-n2nc3c(c2NC(=O)CC(C)C)CS(=O)(=O)C3)cc1,0,0,0,-
C[C@@H]1CN([C@@H](C)CO)C(=O)c2cc(C3=CCCC3)cnc2O[C@@H]1CN(C)Cc1ccc(C(=O)O)cc1,0,0,25,0
COc1ccc(NC(=O)N(C)C[C@@H]2Oc3ccc(NC(=O)Cc4ccccc4)cc3CC(=O)N([C@H](C)CO)C[C@H]2C)cc1,0,0,0,336.5
Cc1ccc(S(=O)(=O)NCC[C@@H]2CC[C@H](NC(=O)Nc3cccc(F)c3)[C@@H](CO)O2)cc1,0,73,0,0
COc1ccc(C)cc1Nc1n[n+](-c2ccccc2)c(-c2ccc(OC)c(OC)c2OC)s1,0,0,92,0
C[C@H](CO)N1C[C@H](C)[C@H](CN(C)S(=O)(=O)c2ccc(F)cc2)OCCCC[C@H](C)Oc2ccc(NC(=O)CCCN(C)C)cc2C1=O,0,0,33.6,0
Cc1cc(F)ccc1S(=O)(=O)Nc1ccc(C(=O)N2CCCCC2)cc1,0,0,0,0
C[C@H]1CN([C@@H](C)CO)C(=O)c2cc(NS(=O)(=O)c3ccc(Cl)cc3)ccc2O[C@H]1CN(C)S(=O)(=O)c1cccs1,0,0,22,0
CCCNC(=O)N1[C@H](CO)[C@H](c2ccccc2)C12CN(C(=O)C1CCCCC1)C2,0,-,0,0
O=C(COC(=O)C1COc2ccccc2O1)NC1CCCCC1 (stereo not drawn),0,0,0,0
CCN1CCN(S(=O)(=O)c2ccc(Cl)c(C(=O)N(C)CCOc3ccc(Cl)cc3)c2)CC1,0,0,67,0
CN(C)C(=O)[C@@]1(Cc2ccccc2CN=[N+]=[N-])COC(c2ccc(OCCCO)cc2)=N1,-,0,0,-
Cc1noc(C)c1S(=O)(=O)Nc1ccc2c(c1)CC(=O)N([C@@H](C)CO)C[C@@H](C)[C@@H](CN(C)C(=O)Nc1cccc3ccccc13)O2,0,0,-,0
Cc1ccccc1S(=O)(=O)NCC[C@@H]1CC[C@@H](NC(=O)C2CCCC2)[C@@H](CO)O1,0,0,0,0
CCC(=O)N1C[C@@H](C)[C@@H](OC)CN(C)C(=O)c2ccc(NC(=O)Nc3ccc(Cl)cc3)cc2OC[C@H]1C,0,0,80.5,0
Cc1nn(C)cc1NC(=O)C[C@H]1CC[C@@H]2[C@H](COc3ccc(NC(=O)NC(C)C)cc3C(=O)N2C)O1,0,0,32.6,0
O=C(Nc1cc(F)ccc1F)N1CC(=O)N2[C@@H](CO)[C@@H](c3ccc(-c4cccnc4)cc3)[C@@H]2C1,0,0,23.1,0
O=C(NC1CCCC1)N1CCCCN2[C@@H](CO)[C@@H](c3ccc(-c4cccnc4)cc3)[C@@H]2C1,0,98,0,0
C[C@H](CO)N1C[C@H](C)[C@@H](CN(C)CC2CC2)Oc2ccc(NC(=O)C3CC3)cc2CC1=O,0,0,0,0
CC(=O)N(C)C[C@@H]1Oc2ncc(C#CC(C)(C)O)cc2C(=O)N([C@@H](C)CO)C[C@@H]1C,0,0,0,0
C[C@@H]1CN([C@@H](C)CO)C(=O)Cc2cc(NC(=O)Nc3ccccc3)ccc2O[C@H]1CN(C)S(=O)(=O)c1cccs1,0,0,25,0
CCOc1ccc(Oc2ccccc2NC(=O)CSCC(=O)Nc2cc(C)on2)cc1,0,0,0,-
CC1=CC(=O)C2=C(C)CCC3C(C)C(=O)OC3C12 (stereo not drawn),-,0,22,-
CCCNC(=O)Nc1nc(CC(=O)OCC)cs1,0,0,0,0
